zfTRPN1 agonist: zebrafish TRPN1 channel agonists, primary screen, cell-based, HEK293, calcium fluorescence; HEK293 zebrafish TRPN1-YFP, Fluo-8 calcium fluorescence; 100% = response to 87 µM carbachol; activation, % at 3 µM; 0.18% of 220,000 active; transient receptor potential cation channel N1 (TRPN1/NompC), Danio rerio;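 active means activation above its plate's cutoff, the mean activation of test wells on that plate plus 3 SD, cut at about 19% in these data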
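System: zebrafish TRPN1-YFP in HEK293 cells / Dosing: 3 µM single point / Timing: dye loading 1 h at 37 °C, then 30 min room temperature / Signal: Fluo-8 calcium fluorescence, excitation 470-495 nm, emission 515-575 nm / Read-out basis: percent activation from peak over basal fluorescence ratio, control-normalized / Control set: high carbachol 87 µM, low DMSO alone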
CRFR2-BP antag: antagonists of CRF-BP/CRF-R2 complex, primary screen, cell-based, HEK293, calcium dye fluorescence, uHTS; CRF-induced calcium fluorescence; inhibition, % at 11.8 µM; 0.59% of 350,000 active;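 active means inhibition of the ligand-induced calcium signal above about 50% at the single tested concentration, limit read from the data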
CRFBP-R2 agonist: agonists of CRF-BP/CRF-R2 complex, primary screen, cell-based, HEK293, calcium dye fluorescence, uHTS; activation, % at 13.2 µM; calcium dye fluorescence (FLIPR); percent of saturating CRF peptide response; 0.46% of 350,000 active; CRF-binding protein / CRF receptor 2 complex (human);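 active means activation of at least 50%, plus an integration ratio under a set limit after plate pattern correction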
TRPML3 ag: human TRPML3 channel agonists, primary screen, cell-based, HEK293 TRPML3-YFP, Fluo-8 calcium fluorescence, 3 µM. Mucolipin-3 (Homo sapiens), Q8TDD5. 100% = the carbachol control signal. activation, % at 3 µM. 0.29% of 220,000 active;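 active means activation above its plate's cutoff, the mean activation of the plate's test wells plus 3 SD, cut at about 12% in these data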
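Material: TRPML3-YFP stable HEK293 cells | Dosing: One concentration, 3 µM nominal, 0.3% DMSO | Timing: 125 s total fluorescence read per well | Technique: Fluo-8 calcium dye fluorescence, ex 470-495, em 515-575 nm | Measure: Percent activation from peak-to-basal fluorescence ratio, scaled between DMSO and carbachol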
A number is an active result; – = inactive; · = no result shown. Hits are enriched below; roughly 1.2% of the tested compounds scored in any of these assays.

SMILES | zfTRPN1 agonist | CRFR2-BP antag | CRFBP-R2 agonist | TRPML3 ag
CCC1(c2ccc(F)cc2)NC(=O)N(CC(=O)N2CCc3ccccc32)C1=O (stereo not given) | · | – | 53 | ·
COc1cc(NC(=O)CSc2cc(C)c3cc(C)cc(C)c3n2)c(C(=O)O)cc1OC | – | 64.9 | – | –
Cc1ccc(C(=O)OCC(=O)c2ccc(Cl)s2)s1 | – | – | – | –
O=C(O)c1cc(NC(=O)c2ccc(Cl)c([N+](=O)[O-])c2)cc(C(=O)O)c1 | – | – | – | –
O=c1c(/C=N/Nc2ccccc2)c(Sc2nnnn2-c2ccccc2)nc2ccccn12 | – | – | 98.7 | –
COc1ccc(C(=O)c2sc(Nc3cccc(OC)c3)c(C(=O)Nc3cccc(C)c3C)c2N)cc1 | – | – | 121.3 | –
CCOc1ccc(/C=C2\SC(=S)N(CCC(=O)Nc3cccc(C(=O)O)c3)C2=O)cc1 | · | – | – | ·
Cc1ccc(C)c(NC(=O)C2CCCN(S(=O)(=O)c3c(C)nn(C)c3C)C2)c1 (stereo not given) | · | – | – | ·
CCCOc1ccc(C(=O)NNC(=S)NC(=O)c2ccco2)cc1 | 44 | – | 137 | 41
Cc1ccc(S(=O)(=O)c2nc(S(C)(=O)=O)sc2N2CCOCC2)cc1 | · | 95 | – | ·
COc1ccccc1NS(=O)(=O)c1cc(C(=O)N2CCCCCCC2)ccc1C | · | – | – | ·
N#Cc1cc(C(=O)c2cc(Br)ccc2O)cn(Cc2ccccc2)c1=O | – | – | – | –
CN(C)c1ncc(S(=O)(=O)c2ccc(Cl)cc2)c(-c2ccc(Cl)cc2Cl)n1 | – | 56.3 | – | –
CCOC(=O)/C(=C/c1ccc(OC(=O)c2ccncc2)cc1)C(C)=O | – | – | – | –
O=C(Nc1ccccc1)Nc1ccc2snnc2c1 | 21.4 | – | – | –
CC(C)(C)NCc1cc2ccccc2[nH]c1=O | – | – | – | –
CC(Oc1cccc(Cl)c1)C(=O)NNC(=O)c1cccnc1 (stereo not given) | · | 68 | – | ·
Cc1cc2nc(C)n(CCCNC(=O)Nc3ccc(C#N)cc3)c2cc1C | – | – | – | –
CCCN(c1ccc(C(=O)OC)cc1)S(=O)(=O)c1ccccc1 | – | – | – | –
Cc1csc(NC(=O)Cc2ccccc2[N+](=O)[O-])n1 | – | – | 208.1 | –
CCCc1ccc(C(C)NC(=S)NCc2ccc(F)cc2)cc1 (stereo not given) | · | – | 53.3 | ·
Cn1c(/C(C#N)=C(\O)c2cccc(F)c2)nc2ccccc21 | · | – | – | ·
Nc1nc(CN2CCc3ccccc3C2)nc(Nc2ccccc2)n1 | – | 74.2 | – | –
CSC1=NSC2=NC(=O)/C(=C\c3cccs3)C(=N)N12 | – | – | – | –
COc1ccc(Nc2nc(N)nc(CN3CCc4ccccc4C3)n2)cc1 | – | – | – | –
SMILES | zfTRPN1 agonist | CRFR2-BP antag | CRFBP-R2 agonist | TRPML3 ag
CCCCNc1nc(CC)c2c(c1C#N)CCCC2 | – | 61 | – | –
CCOC(=O)c1c(C)[nH]c(C)c1C(=O)COC(=O)/C=C/c1ccc(Cl)cc1 | – | 129 | – | –
O=[N+]([O-])c1ccc(O)c(Nc2ncnc3ccccc23)c1 | – | 62.7 | – | –
COc1ccc(S(=O)(=O)N2CCCCCC2)cc1C(=O)N(C)Cc1ccc(Cl)cc1Cl | · | – | 104.2 | ·
O=C(CSc1nncc2ccccc12)N1CCCCC1 | – | – | – | –
CCCC(=O)Nc1ccc(NC(=O)c2cc3ccccc3o2)c(OC)c1 | · | – | – | ·
C=CCOC(=O)C(C#N)c1nc2ccccc2nc1N1CCN(c2ccccc2OCC)CC1 (stereo not given) | – | 53 | – | –
O=C(O)c1ccc2c(c1)C(=O)/C(=C/c1ccccc1)C2=O | – | – | – | –
CS(=O)(=O)C1=NSC2=NC(=O)/C(=C\c3cccn3-c3ccc(Cl)cc3)C(=N)N21 | – | 57.3 | – | –
COc1ccc(N=C2SC(C(=O)N3CCN(c4ccc([N+](=O)[O-])cc4)CC3)CC(=O)N2C)cc1 (stereo not given) | – | – | – | –
Cc1cc(=O)[nH]c(/N=C(/NC(=O)c2ccccc2)Nc2ccc3c(c2)OCCO3)n1 | – | · | · | –
CSc1nc(C)c(C(=O)C[n+]2ccccc2C)cc1C#N | – | 72.5 | – | –

Source: PubChem (several laboratories)
